Test results taken from ChEMBL document CHEMBL3792386, “Design, Synthesis, and Biological Evaluation of Novel Selenium (Se-NSAID) Molecules as Anticancer Agents” (J Med Chem, 2016).

Tests used:
[1] = Induction of cell death in human HCT116 cells at 15 uM after 24 hrs by ethidium bromide staining-based fluorescence microscopy; type: functional, HCT-116
Procedure, shortened: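 HCT116 cells treated 24 h with DMSO, 1 mM aspirin or 15 μM compound, then trypsinised. Cells were stained with calcein-AM (live, esterase activity) and ethidium homodimer-1 (dead, membrane loss). Cells were imaged by fluorescence microscopy with a 20X objective, and percent dead cells was counted. Values are mean ±SD.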

MDA-MB-231 [2] = experiment: Antiproliferative activity against human MDA-MB-231 cells assessed as reduction in cell viability after 24 hrs by MTT assay; type: functional, cell-based; conditions: MDA-MB-231, 24 h
Procedure, shortened: (§1)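 3000 cells/well incubated in triplicate with serial concentrations of compound for 24, 48 or 72 h at 37 °C. MTT (5.0 mg/mL solution) added 3 h before the end. Formazan dissolved in DMSO, absorbance read at 570 and 630 nm. Viability normalised to vehicle control. IC50 from non-linear regression (variable slope), mean ± SD of triplicates.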

[3] = Antiproliferative activity against human SKOV3 cells assessed as reduction in cell viability after 72 hrs by MTT assay; type: functional, cell-based; conditions: SK-OV-3, 72 h; procedure, shortened: as §1
HCT-116 [4] = experiment: Induction of ROS generation in human HCT116 cells at 10 uM after 3 hrs by flow cytometry (reference value: 8.06%); type: functional
HCT-116 [5] = experiment: Induction of apoptosis in human HCT116 cells assessed as late apoptotic cells at 10 uM after 24 hrs by annexin V/7-ADD staining-based flow cytometry (reference value: 1.65%); type: functional
MDA-MB-231 [6] = experiment: Antiproliferative activity against human MDA-MB-231 cells assessed as reduction in cell viability after 48 hrs by MTT assay; type: functional, cell-based; conditions: MDA-MB-231, 48 h; procedure, shortened: as §1
[7] = Antiproliferative activity against human PANC1 cells assessed as reduction in cell viability after 72 hrs by MTT assay; type: functional, cell-based; conditions: PANC-1, 72 h; procedure, shortened: as §1
HCT-116 [8] = experiment: Induction of cell cycle arrest in human HCT116 cells assessed as accumulation at G1 phase at 5 uM after 24 hrs by propidium iodide staining-based flow cytometry (reference value: 28%); type: functional
HCT-116 [9] = experiment: Induction of cell cycle arrest in human HCT116 cells assessed as accumulation at G2/M phase at 5 uM after 12 hrs by propidium iodide staining-based flow cytometry (reference value: 10%); type: functional
HT-29 [10] = experiment: Antiproliferative activity against human HT-29 cells assessed as reduction in cell viability after 24 hrs by MTT assay; type: functional, cell-based; conditions: HT-29, 24 h; procedure, shortened: as §1
HCT-116 [11] = experiment: Induction of cell cycle arrest in human HCT116 cells assessed as accumulation at G1 phase at 5 uM after 12 hrs by propidium iodide staining-based flow cytometry (reference value: 35%); type: functional
RKO [12] = experiment: Antiproliferative activity against human RKO cells assessed as reduction in cell viability after 48 hrs by MTT assay; type: functional, cell-based; procedure, shortened: as §1
HepG2 = experiment: Antiproliferative activity against human HepG2 cells assessed as reduction in cell viability after 24 hrs by MTT assay; type: functional, cell-based; conditions: HepG2, 24 h; procedure, shortened: as §1
MDA-MB-231 [13] = experiment: Antiproliferative activity against human MDA-MB-231 cells assessed as reduction in cell viability after 72 hrs by MTT assay; type: functional, cell-based; conditions: MDA-MB-231, 72 h; procedure, shortened: as §1
HT-29 [14] = experiment: Antiproliferative activity against human HT-29 cells assessed as reduction in cell viability after 72 hrs by MTT assay; type: functional, cell-based; conditions: HT-29, 72 h; procedure, shortened: as §1
HCT-116 [15] = experiment: Induction of apoptosis in human HCT116 cells assessed as early apoptotic cells at 10 uM after 24 hrs by 7-ADD and caspase 3/7 activity-based flow cytometry (reference value: 2.45%); type: functional
HCT-116 [16] = experiment: Induction of cell cycle arrest in human HCT116 cells assessed as reduction of G2/M phase at 5 uM after 24 hrs by propidium iodide staining-based flow cytometry (reference value: 24%); type: functional; set-up: scale not given: the % may be the effect or the level left
[17] = Antiproliferative activity against human DU145 cells assessed as reduction in cell viability after 24 hrs by MTT assay; type: functional, cell-based; conditions: DU-145, 24 h; procedure, shortened: as §1
HCT-116 [18] = experiment: Induction of ROS generation in human HCT116 cells at 10 uM after 24 hrs by flow cytometry (reference value: 12.42%); type: functional
HCT-116 [19] = experiment: Induction of apoptosis in human HCT116 cells assessed as late apoptotic cells at 2.5 uM after 24 hrs by annexin V/7-ADD staining-based flow cytometry (reference value: 1.65%); type: functional
[20] = Antiproliferative activity against human DU145 cells assessed as reduction in cell viability after 48 hrs by MTT assay; type: functional, cell-based; conditions: DU-145, 48 h; procedure, shortened: as §1
[21] = Antiproliferative activity against human HCT116 cells assessed as reduction in cell viability after 72 hrs by MTT assay; type: functional, cell-based; conditions: HCT-116, 72 h; procedure, shortened: as §1
UACC-903 = experiment: Antiproliferative activity against human UACC-903 cells assessed as reduction in cell viability after 24 hrs by MTT assay; type: functional, cell-based; conditions: UACC-903, 24 h; procedure, shortened: as §1
HCT-116 [22] = experiment: Induction of apoptosis in human HCT116 cells assessed as late apoptotic cells at 10 uM after 24 hrs by 7-ADD and caspase 3/7 activity-based flow cytometry (reference value: 1.70%); type: functional
NCI-H460 = experiment: Antiproliferative activity against human NCI-H460 cells assessed as reduction in cell viability after 48 hrs by MTT assay; type: functional, cell-based; conditions: NCI-H460, 48 h; procedure, shortened: as §1
RKO [23] = experiment: Antiproliferative activity against human RKO cells assessed as reduction in cell viability after 24 hrs by MTT assay; type: functional, cell-based; procedure, shortened: as §1
HCT-116 [24] = experiment: Induction of apoptosis in human HCT116 cells assessed as early apoptotic cells at 10 uM after 24 hrs by annexin V/7-ADD staining-based flow cytometry (reference value: 5.20%); type: functional
NHDF = experiment: Cytotoxicity against human NHDF at 1 to 10 uM after 48 hrs by MTT assay; type: cell-based
Procedure, shortened: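 Cells (HCT116, nHDF in serum-free fibroblast medium with growth kit, or MEFs) exposed to increasing compound concentrations for 48 h at 37 °C. Viability read by MTT: 3000 cells/well, triplicate, MTT 3 h before end, formazan in DMSO, absorbance 570/630 nm. Mean ± SD.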

[25] = Effect on cell cycle in human HCT116 cells assessed as upregulation of cyclin p21 expression after 24 hrs by Western blot method; type: functional, cell-based; conditions: HCT-116
Procedure, shortened: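 CRC cells treated at indicated doses for 24 h. Whole-cell lysates made in RIPA buffer with protease and phosphatase inhibitors and cleared at 15,000 rpm for 10 min. Resolved on 4-12% gels, transferred to PVDF, probed for cell-cycle proteins, detected by ECL. Membranes stripped for sequential probing.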

HCT-116 [26] = experiment: Induction of apoptosis in human HCT116 cells assessed as early apoptotic cells at 2.5 uM after 24 hrs by 7-ADD and caspase 3/7 activity-based flow cytometry (reference value: 2.45%); type: functional
[27] = Antiproliferative activity against human SKOV3 cells assessed as reduction in cell viability after 24 hrs by MTT assay; type: functional, cell-based; conditions: SK-OV-3, 24 h; procedure, shortened: as §1
HCT-116 [28] = experiment: Induction of apoptosis in human HCT116 cells assessed as dead cells at 10 uM after 24 hrs by 7-ADD and caspase 3/7 activity-based flow cytometry (reference value: 3.25%); type: functional
HCT-116 [29] = experiment: Induction of ROS generation in human HCT116 cells at 10 uM after 6 hrs by flow cytometry (reference value: 6%); type: functional

SMILES: CC(=O)Oc1ccccc1C(=O)NCC[Se]C#N
- Activity [1]: 51%
- IC50 (MDA-MB-231 [2]): 21.1 µM
- IC50 [3]: 4.4 µM
- Activity (HCT-116 [4]): 9%
- Activity (HCT-116 [5]): 51.55%
- IC50 (MDA-MB-231 [6]): 5.5 µM
- IC50 [7]: 2.6 µM
- Activity (HCT-116 [8]): 68%
- Activity (HCT-116 [9]): 24%
- IC50 (HT-29 [10]): 3.4 µM
- Activity (HCT-116 [11]): 62%
- IC50 (RKO [12]): 2.2 µM
- IC50 (HepG2): 16 µM
- IC50 (MDA-MB-231 [13]): 6 µM
- IC50 (HT-29 [14]): 2.1 µM
- Activity (HCT-116 [15]): 37.65%
- Activity (HCT-116 [16]): 19%
- IC50 [17]: 8.2 µM
- Activity (HCT-116 [18]): 80.54%
- Activity (HCT-116 [19]): 8.3%
- IC50 [20]: 3.4 µM
- IC50 [21]: 2.1 µM
- IC50 (UACC-903): 24.3 µM
- Activity (HCT-116 [22]): 46.85%
- IC50 (NCI-H460): 2.4 µM
- IC50 (RKO [23]): 13.3 µM
- Activity (HCT-116 [24]): 32.4%
- Activity (NHDF): Non-toxic
- Activity [25]: Dose-dependent effect
- Activity (HCT-116 [26]): 28.45%
- IC50 [27]: > 50 µM
- Activity (HCT-116 [28]): 2.25%
- Activity (HCT-116 [29]): 16.54%
